ChEMBL document CHEMBL4266062, “Discovery of JND3229 as a New EGFRC797S Mutant Inhibitor with In Vivo Monodrug Efficacy” (ACS Med Chem Lett, 2018)
The source made the active and inactive calls. The calls are words filed in the database; no cut-off is given here.

Tests used:
NCI-H1975 = assay: Antiproliferative activity against human NCI-H1975 cells harboring EGFR L858R/T790M mutant after 72 hrs by resazurin dye based assay; type: functional, cell-based; settings: NCI-H1975, 72 h
A-431 = assay: Antiproliferative activity against human A431 cells harboring wild type EGFR after 72 hrs by resazurin dye based assay; type: functional, cell-based; settings: A-431, 72 h
BaF3 [1] = assay: Antiproliferative activity against mouse BAF3 cells harboring EGFR 19D/T790M/C797S mutant after 72 hrs by resazurin dye based assay; type: functional, cell-based; settings: BaF3, 72 h
BaF3 [2] = assay: Antiproliferative activity against mouse BAF3 cells harboring EGFR L858R/T790M/C797S mutant after 72 hrs by resazurin dye based assay; type: functional, cell-based; settings: BaF3, 72 h
[3] = system: Epidermal growth factor receptor (Homo sapiens), P00533 [UNDEFINED MUTATION]; assay: Inhibition of EGFR 19D/T790M/C797S mutant (unknown origin) expressed in mouse BAF3 cells assessed as reduction in EGF-induced receptor phosphorylation preincubated for 2 hrs followed by EGF stimulation for 15 mins by Western blot analysis; type: cell-based
Sequence of Epidermal growth factor receptor (Homo sapiens), P00533 [UNDEFINED MUTATION] (P00533 whole entry, looked up, stated change not applied): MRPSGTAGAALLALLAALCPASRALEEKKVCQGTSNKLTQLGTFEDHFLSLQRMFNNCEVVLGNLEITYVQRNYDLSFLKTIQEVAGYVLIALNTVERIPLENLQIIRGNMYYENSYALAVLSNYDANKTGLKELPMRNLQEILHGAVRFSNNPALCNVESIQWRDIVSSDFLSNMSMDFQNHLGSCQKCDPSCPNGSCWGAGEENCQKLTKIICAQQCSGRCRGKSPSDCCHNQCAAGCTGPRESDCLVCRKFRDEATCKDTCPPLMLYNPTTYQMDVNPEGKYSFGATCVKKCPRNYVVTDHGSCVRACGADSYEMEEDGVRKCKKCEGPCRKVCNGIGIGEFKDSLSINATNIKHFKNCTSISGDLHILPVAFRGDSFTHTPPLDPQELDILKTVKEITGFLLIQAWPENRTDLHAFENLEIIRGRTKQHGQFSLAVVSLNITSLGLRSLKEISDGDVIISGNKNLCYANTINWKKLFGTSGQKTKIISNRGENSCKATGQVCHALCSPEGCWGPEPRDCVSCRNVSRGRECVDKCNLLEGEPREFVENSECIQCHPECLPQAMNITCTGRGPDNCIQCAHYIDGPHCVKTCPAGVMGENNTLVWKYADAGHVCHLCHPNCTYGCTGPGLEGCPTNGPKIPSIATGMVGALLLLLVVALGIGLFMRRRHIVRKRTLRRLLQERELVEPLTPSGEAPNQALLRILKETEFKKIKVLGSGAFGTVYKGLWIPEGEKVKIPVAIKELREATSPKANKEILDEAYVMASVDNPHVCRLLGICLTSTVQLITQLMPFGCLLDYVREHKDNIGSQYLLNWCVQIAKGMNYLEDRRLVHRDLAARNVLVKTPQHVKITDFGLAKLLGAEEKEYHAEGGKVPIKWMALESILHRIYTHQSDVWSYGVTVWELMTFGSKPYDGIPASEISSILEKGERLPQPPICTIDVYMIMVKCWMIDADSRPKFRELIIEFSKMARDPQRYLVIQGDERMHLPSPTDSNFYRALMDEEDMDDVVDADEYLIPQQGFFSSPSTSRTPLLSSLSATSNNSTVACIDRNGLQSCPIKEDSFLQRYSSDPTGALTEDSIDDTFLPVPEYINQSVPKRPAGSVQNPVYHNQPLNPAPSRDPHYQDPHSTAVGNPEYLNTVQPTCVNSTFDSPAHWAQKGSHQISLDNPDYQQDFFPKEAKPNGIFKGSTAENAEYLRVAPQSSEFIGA
Summary of the method: (§1)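 BaF3 cells stably transfected with the mutant EGFR were treated for 2 h across a range of compound concentrations, then stimulated with EGF for 15 min. Cell lysates were collected, and EGFR phosphorylation was read out by Western blot.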

[4] = system: Epidermal growth factor receptor (Homo sapiens), P00533 [L858R,T790M,C797S]; assay: Inhibition of EGFR T790M/L858R/C797S mutant (unknown origin) expressed in mouse BAF3 cells assessed as reduction in EGF-induced receptor phosphorylation preincubated for 2 hrs followed by EGF stimulation for 15 mins by Western blot analysis; type: cell-based; summary of the method: as §1
Sequence of Epidermal growth factor receptor (Homo sapiens), P00533 [L858R,T790M,C797S] (P00533 whole entry T790M/C797S/L858R): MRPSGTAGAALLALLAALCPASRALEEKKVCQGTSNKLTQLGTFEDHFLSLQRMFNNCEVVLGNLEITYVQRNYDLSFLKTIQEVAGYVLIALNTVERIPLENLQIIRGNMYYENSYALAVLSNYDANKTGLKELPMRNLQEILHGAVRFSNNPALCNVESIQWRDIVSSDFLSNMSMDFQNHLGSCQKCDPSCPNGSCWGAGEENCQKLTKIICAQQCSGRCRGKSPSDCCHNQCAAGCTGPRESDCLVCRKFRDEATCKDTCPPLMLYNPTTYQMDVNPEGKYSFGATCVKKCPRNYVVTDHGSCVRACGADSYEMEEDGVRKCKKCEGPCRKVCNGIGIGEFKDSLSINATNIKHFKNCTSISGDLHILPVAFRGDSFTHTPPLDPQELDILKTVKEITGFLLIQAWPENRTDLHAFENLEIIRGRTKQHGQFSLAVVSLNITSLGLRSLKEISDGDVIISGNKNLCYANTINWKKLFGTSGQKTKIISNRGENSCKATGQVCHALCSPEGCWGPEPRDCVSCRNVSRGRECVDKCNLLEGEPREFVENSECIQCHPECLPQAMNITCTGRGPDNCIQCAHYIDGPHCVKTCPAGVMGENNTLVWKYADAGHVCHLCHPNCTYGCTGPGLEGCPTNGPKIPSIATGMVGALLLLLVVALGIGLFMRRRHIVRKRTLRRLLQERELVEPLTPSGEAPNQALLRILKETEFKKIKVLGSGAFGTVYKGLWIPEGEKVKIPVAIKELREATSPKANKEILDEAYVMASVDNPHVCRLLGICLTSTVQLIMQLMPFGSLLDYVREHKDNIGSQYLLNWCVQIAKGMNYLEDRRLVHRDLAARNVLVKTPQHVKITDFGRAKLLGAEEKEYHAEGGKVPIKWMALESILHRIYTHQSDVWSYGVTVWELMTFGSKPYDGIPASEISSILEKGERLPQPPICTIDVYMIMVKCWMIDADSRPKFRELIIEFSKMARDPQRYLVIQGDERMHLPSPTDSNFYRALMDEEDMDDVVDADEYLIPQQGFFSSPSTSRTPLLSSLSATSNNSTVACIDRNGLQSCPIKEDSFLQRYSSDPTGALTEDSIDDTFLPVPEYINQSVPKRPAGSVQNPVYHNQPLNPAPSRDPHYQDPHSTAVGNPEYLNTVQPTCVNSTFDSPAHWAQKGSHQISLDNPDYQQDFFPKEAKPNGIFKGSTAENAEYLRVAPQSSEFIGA

Mus musculus [5] = assay: Toxicity in Balb/c mouse implanted with mouse BAF3-EGFR 19D/T790M/C797S mutant cells assessed as change in body weight at 10 mg/kg, ip administered twice daily for 10 days measured every 2 to 3 days during compound dosing; type: organism-based; settings: in vivo
Summary of the method: (§2)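 BALB/c mice with established BaF3-EGFR19D/T790M/C797S xenografts (n = 6); 10 mg/kg in 0.5% HPMC ip twice daily for 10 days versus vehicle. Relative tumor volume and body weight recorded every 2–3 days. TGI taken on the final treatment day versus control; Student's t test.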

BaF3 [6] = assay: Antitumor activity against mouse BAF3 cells harboring EGFR 19D/T790M/C797S mutant implanted in Balb/c mouse assessed as tumor growth inhibition at 10 mg/kg, ip administered twice daily for 10 days relative to control; type: functional; settings: 240 h, read-out: TGI; summary of the method: as §2
Mus musculus [7] = assay: In vivo inhibition of EGFR phosphorylation in tumor of Balb/c mouse implanted with mouse BAF3-EGFR 19D/T790M/C797S mutant cells at 10 mg/kg, ip administered twice daily for 10 days by H and E staining based IHC analysis; type: functional, organism-based
Summary of the method: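 Xenograft tumor sections taken from the 10 mg/kg ip twice-daily treated mice and controls. Sections stained with H&E and anti-p-EGFR antibody. p-EGFR labeling quantified as relative integrated optical density; Student's t test versus control.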

[8] = target: Epidermal growth factor receptor (Homo sapiens, UniProt P00533, C797S/L858R/T790M); assay: Inhibition of recombinant human C-terminal His-tagged/N-terminal GST-tagged EGFR (668 to 1210 residues) T790M/L858R/C797S mutant using poly (Glu,Tyr) 4:1 as substrate after 1 hr by ELISA
Sequence of Epidermal growth factor receptor (Homo sapiens, UniProt P00533, C797S/L858R/T790M) (P00533 25-1210 T790M/C797S/L858R limits assumed): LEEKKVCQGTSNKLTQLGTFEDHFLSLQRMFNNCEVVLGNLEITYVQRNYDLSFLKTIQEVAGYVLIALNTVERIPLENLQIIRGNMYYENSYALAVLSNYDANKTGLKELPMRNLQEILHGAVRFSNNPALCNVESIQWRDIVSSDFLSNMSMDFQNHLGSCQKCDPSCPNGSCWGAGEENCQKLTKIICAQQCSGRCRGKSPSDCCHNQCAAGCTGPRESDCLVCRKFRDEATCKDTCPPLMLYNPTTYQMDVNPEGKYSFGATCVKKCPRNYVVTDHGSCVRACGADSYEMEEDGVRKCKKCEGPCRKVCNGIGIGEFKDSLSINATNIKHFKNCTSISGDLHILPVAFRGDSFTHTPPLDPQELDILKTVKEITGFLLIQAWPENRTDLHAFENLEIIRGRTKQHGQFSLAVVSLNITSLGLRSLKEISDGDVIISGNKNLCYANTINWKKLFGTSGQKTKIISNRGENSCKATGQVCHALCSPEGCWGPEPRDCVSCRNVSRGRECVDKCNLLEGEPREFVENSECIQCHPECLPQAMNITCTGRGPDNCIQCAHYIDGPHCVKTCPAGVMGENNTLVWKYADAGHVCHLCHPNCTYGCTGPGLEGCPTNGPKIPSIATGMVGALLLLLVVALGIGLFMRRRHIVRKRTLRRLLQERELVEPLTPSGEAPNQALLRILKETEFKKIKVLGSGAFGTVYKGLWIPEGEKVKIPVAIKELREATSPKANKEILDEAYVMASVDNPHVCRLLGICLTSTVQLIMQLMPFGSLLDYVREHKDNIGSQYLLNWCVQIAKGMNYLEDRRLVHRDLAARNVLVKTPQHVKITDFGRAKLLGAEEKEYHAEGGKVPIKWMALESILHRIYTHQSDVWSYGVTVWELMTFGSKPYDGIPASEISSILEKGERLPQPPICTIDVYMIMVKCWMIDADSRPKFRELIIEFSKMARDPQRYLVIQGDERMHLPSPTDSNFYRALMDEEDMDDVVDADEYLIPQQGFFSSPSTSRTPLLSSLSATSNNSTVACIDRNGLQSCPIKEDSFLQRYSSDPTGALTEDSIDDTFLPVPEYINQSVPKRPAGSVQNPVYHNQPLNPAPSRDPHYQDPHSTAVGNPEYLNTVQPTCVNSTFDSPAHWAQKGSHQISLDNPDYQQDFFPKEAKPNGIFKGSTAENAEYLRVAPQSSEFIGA

[9] = target: Epidermal growth factor receptor (Homo sapiens, UniProt P00533, L858R/T790M); assay: Inhibition of recombinant human EGFR T790M/L858R double mutant using poly (Glu,Tyr) 4:1 as substrate after 1 hr by ELISA
Sequence of Epidermal growth factor receptor (Homo sapiens, UniProt P00533, L858R/T790M) (P00533 25-1210 T790M/L858R limits assumed): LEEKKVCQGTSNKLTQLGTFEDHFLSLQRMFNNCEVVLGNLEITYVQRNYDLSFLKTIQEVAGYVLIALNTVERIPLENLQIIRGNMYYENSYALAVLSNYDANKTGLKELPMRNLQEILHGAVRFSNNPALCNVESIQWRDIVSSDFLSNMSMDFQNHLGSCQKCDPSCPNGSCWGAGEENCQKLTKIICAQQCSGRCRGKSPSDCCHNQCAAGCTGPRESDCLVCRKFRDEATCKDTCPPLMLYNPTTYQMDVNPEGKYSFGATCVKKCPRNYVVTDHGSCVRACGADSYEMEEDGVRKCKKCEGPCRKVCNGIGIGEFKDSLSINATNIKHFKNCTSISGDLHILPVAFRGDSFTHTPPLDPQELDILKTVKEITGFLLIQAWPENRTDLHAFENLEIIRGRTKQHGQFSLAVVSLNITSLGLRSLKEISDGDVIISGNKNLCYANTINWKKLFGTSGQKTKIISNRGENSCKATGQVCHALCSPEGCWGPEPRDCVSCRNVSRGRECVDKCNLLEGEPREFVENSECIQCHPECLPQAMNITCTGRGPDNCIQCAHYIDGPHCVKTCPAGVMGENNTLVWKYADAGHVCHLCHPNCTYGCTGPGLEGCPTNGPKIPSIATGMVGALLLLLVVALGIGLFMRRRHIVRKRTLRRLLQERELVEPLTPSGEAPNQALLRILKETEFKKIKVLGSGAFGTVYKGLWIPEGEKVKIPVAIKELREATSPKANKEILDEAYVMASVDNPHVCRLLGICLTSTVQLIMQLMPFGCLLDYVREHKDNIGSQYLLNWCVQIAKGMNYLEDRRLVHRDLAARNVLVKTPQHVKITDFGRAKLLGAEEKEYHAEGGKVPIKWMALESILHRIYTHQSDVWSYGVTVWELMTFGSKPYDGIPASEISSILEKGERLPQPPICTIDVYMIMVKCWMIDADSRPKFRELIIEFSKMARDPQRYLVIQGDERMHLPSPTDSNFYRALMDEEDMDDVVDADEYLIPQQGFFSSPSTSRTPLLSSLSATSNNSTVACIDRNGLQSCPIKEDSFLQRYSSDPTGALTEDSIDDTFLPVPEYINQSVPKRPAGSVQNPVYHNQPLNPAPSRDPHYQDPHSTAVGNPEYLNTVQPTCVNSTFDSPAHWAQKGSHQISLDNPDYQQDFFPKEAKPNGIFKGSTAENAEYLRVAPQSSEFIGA

BaF3 [10] = assay: Antitumor activity against mouse BAF3 cells harboring EGFR 19D/T790M/C797S mutant implanted in Balb/c mouse assessed as tumor growth inhibition at 60 mg/kg, po administered once daily via gavage for 10 days co-treated with cetuximab once every other day relative to control; type: functional; settings: 240 h, read-out: TGI
Summary of the method: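 Same BaF3-EGFR19D/T790M/C797S xenograft in BALB/c mice (n = 6). Positive-control regimen: 60 mg/kg in 10% NMP/90% PEG300 by oral gavage once daily, plus cetuximab 1 mg/kg in 0.9% NaCl/water ip every other day. Relative tumor volume measured every 2–3 days. TGI taken on the final treatment day versus control; Student's t test.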

IC50 (NCI-H1975) [nM]	IC50 (BaF3 [1]) [nM]	IC50 (BaF3 [2]) [nM]	Compound	IC50 (A-431) [nM]	also measured
1090	260	420	COc1cc(N2CCC(N3CCN(C)CC3)CC2)ccc1Nc1ncc(Cl)c(Nc2ccccc2P(C)(C)=O)n1 [BRIGATINIB]		
310	320	510	CCC(=O)N[C@H]1CC[C@H](N2C(=O)N(c3ccccc3Cl)Cc3cnc(Nc4ccc(N5CCN(C)CC5)c(C)c4)nc32)CC1	270	inhibition [3]: Dose-dependent effect; inhibition [4]: Dose-dependent effect; Activity (Mus musculus [5]): Non-Toxic; inhibition in vivo at 10 mg/kg (BaF3 [6]): 42.2%; inhibition (Mus musculus [7]): Active
			N#Cc1ccc(O)c(-c2nc(NCc3cnccn3)c3ccccc3n2)c1		IC50 [8]: 85.2 nM; IC50 [9]: 367 nM
			O=C(Nc1nccs1)C(c1cc(F)ccc1O)N1Cc2ccccc2C1=O (centres undefined)		inhibition in vivo at 60 mg/kg (BaF3 [10]): 22.3%

Compound	IC50 (NCI-H1975) [nM]	IC50 (BaF3 [1]) [nM]	IC50 (BaF3 [2]) [nM]	IC50 (A-431) [nM]	also measured
C=CC(=O)Nc1cc(Nc2nccc(-c3cn(C)c4ccccc34)n2)c(OC)cc1N(C)CCN(C)C [OSIMERTINIB]	[…]	4610	5150	[…]	
